From ChEMBL document CHEMBL1143706, “Design, synthesis, and biological evaluation of novel bifunctional C-terminal-modified peptides for delta/mu opioid receptor agonists and neurokinin-1 receptor antagonists” (J Med Chem, 2007) come the findings set out here.

Each structure is given as a SMILES string. Square brackets hold non-standard residues; d marks the D form. Peptide text beside a SMILES is read from it. * marks the point of attachment. OBzl(3,5-(CF3)2) = FC(F)(F)c1cc(CO*)cc(C(F)(F)F)c1

Test [1] deals with T1, Delta-type opioid receptor (Homo sapiens, UniProt P41143). Kind of test: Displacement of [3H]DPDPE from human delta opioid receptor expressed in HN9.10 cells. Format: cell-based.
T1 sequence (P41143 whole entry): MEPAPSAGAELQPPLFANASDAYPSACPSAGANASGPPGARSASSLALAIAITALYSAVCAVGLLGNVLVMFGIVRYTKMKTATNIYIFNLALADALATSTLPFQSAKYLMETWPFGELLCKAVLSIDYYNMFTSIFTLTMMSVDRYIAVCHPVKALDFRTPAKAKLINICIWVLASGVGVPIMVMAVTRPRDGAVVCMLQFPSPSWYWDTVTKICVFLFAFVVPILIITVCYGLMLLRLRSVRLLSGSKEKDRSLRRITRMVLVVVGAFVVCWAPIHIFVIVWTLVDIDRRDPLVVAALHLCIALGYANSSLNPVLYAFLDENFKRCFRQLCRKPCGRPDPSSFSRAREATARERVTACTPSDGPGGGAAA
For test [2], the target named is T1, Delta-type opioid receptor. Kind of test: Agonist activity at human delta opioid receptor expressed in HN9.10 cells assessed by [35S]GTP-gamma-S binding assay. Type of test: functional, cell-based. Put shortly:
(§1)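 Membranes (10 μg) from transfected cells stably expressing hDOR or rMOR, in 1 mL of 50 mM HEPES pH 7.4 with 1 mM EDTA, 5 mM MgCl2, 30 μM GDP, 1 mM DTT, 100 mM NaCl, 0.1 mM PMSF, 0.1% BSA and 0.1 nM [35S]GTPγS. Peptide added at various concentrations in duplicate, 90 min at 30 °C, then filtration. Nonspecific binding defined with 10 μM GTPγS. Stimulation taken as % over basal; EC50 and Emax by nonlinear regression from two independent experiments.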

Test [3] concerns the target T2, Mu-type opioid receptor (Rattus norvegicus, UniProt P33535). As to the kind of experiment: Agonist activity at rat mu opioid receptor expressed in HN9.10 cells assessed by [35S]GTP-gamma-S binding assay. Type of test: functional, cell-based. The procedure, abridged:
as §1
For orientation: GTPγS is a poorly hydrolysed GTP analogue; its binding reports G protein activation.

Test [4] in a line: Ratio of EC50 for rat mu opioid receptor to EC50 for human delta opioid receptor by [35S]GTPgammaS binding assay. Type of test: functional. Put shortly: as §1
Test [5] in a line: Ratio of Ki for rat mu opioid receptor to Ki for human delta opioid receptor. The procedure, abridged: (§2)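 Competition binding on crude membranes (50 μg) from cells stably expressing rMOR ([3H]DAMGO, 1.0 nM) or hDOR ([3H]DPDPE, 1.0 nM). Buffer was 50 mM Tris pH 7.4 with peptidase/protease inhibitors and 1 mg/mL BSA. Ten peptide concentrations were run in duplicate for 3 h at 25 °C, with 10 μM naloxone for nonspecific binding. Separation by filtration and scintillation counting; IC50 by nonlinear regression from two experiments; Ki by Cheng–Prusoff.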

The nature of test [6]: Ratio of IC50 for mu opioid receptor in GPI assay to IC50 for delta opioid receptor in MVD assay. Format: functional. The procedure, abridged: (§3)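 Isolated tissues, electrically stimulated at supramaximal voltage: guinea pig (male Hartley) ileum LMMP (1 g tension, Krebs, 0.1 Hz, 0.4 ms) and male ICR mouse vas deferens (0.5 g, Mg-free Krebs, 0.1 Hz, 2.0 ms), both at 37 °C.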

In test [7] the target is Substance-P receptor (Cavia porcellus) (UniProt P30547). Kind of test: Agonist activity at NK1 receptor in Hartley guinea pig isolated ileum assessed as muscle contraction relative to KCl. Type of test: functional, tissue-based. More on the design: concentration or dose not given beside the values. Put shortly: (§4)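 Guinea pig ileum LMMP (male Hartley) in oxygenated Krebs at 37 °C, 1 g tension, exposed to peptide at the tested antagonist concentration. Any contraction was expressed relative to the initial KCl-induced contraction of the same tissue. Testing stopped at […].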
Substance-P receptor (Cavia porcellus), sequence (P30547 whole entry): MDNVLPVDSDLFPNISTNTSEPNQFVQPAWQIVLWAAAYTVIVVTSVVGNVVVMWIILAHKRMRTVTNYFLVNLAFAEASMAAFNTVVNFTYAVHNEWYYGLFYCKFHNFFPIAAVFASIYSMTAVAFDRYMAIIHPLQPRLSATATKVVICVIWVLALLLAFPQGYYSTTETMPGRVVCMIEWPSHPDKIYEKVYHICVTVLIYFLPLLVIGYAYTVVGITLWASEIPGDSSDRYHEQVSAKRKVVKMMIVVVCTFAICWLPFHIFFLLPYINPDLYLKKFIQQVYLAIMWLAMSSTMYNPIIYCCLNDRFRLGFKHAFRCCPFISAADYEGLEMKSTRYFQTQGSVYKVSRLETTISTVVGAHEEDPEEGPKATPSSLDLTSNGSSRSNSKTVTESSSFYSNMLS

For test [8] the target is unchanged. Kind of test: Antagonist activity at NK1 receptor in Hartley guinea pig isolated ileum assessed as inhibition of substance P-induced muscle contraction. Format: functional, tissue-based. The procedure, abridged: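 Guinea pig ileum LMMP (male Hartley), 1 g tension, in oxygenated Krebs at 37 °C, with 1 μM naloxone present. Substance P dose–response curves were run with and without peptide. Responses were expressed as % of the maximal peak of the control substance P curve, and Ke was derived from these curves.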

The target of test [9] is Mu-type opioid receptor (Cavia porcellus) (UniProt P97266). Kind of test: Agonist activity at mu opioid receptor in Hartley guinea pig isolated ileum assessed as muscle contraction at 1 uM relative to KCl. Type of test: functional, tissue-based. Put shortly:
as §4

Test [10] concerns the target T1, Delta-type opioid receptor. As to the kind of experiment: Agonist activity at human delta opioid receptor expressed in HN9.10 cells assessed by [35S]GTP-gamma-S binding assay relative to control. Format: functional, cell-based. The procedure, abridged: as §1
Test [11] deals with Mu-type opioid receptor (Rattus norvegicus) (UniProt P33535). As to the kind of experiment: Agonist activity at rat mu opioid receptor expressed in HN9.10 cells assessed by [35S]GTP-gamma-S binding assay relative to control. Format: functional, cell-based. Put shortly:
as §1

Test [12] deals with T2, Mu-type opioid receptor. Kind of test: Displacement of [3H]DAMGO from rat mu opioid receptor expressed in HN9.10 cells. Type of test: cell-based. Put shortly: as §2
On the technique in general: Displacement assays read how much labelled ligand stays bound in the presence of the test substance.

Test [13] addresses Mu-type opioid receptor (Cavia porcellus, UniProt P97266). Kind of test: Agonist activity at mu opioid receptor in Hartley guinea pig ileum assessed as inhibition of electrically-stimulated muscle contraction. Format: functional, tissue-based. Put shortly: as §3

Mu-type opioid receptor (Rattus norvegicus), sequence (P33535 whole entry): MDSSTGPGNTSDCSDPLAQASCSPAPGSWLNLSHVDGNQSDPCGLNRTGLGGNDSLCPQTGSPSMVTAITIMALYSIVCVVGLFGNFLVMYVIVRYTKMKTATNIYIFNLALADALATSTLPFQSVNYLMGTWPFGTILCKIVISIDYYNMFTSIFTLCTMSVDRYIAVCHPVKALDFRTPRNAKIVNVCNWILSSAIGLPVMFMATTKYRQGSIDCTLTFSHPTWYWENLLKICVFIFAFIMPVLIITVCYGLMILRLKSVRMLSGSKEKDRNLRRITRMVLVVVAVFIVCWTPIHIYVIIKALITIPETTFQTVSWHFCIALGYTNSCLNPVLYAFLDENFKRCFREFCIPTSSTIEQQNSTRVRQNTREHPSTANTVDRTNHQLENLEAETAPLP
T2 sequence (P33535 whole entry): as above
Mu-type opioid receptor (Cavia porcellus), sequence (P97266 whole entry): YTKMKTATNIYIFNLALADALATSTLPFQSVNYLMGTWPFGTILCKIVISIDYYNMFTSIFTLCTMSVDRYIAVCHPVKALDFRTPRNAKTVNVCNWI
Mu-type opioid receptor (Cavia porcellus, UniProt P97266), sequence (P97266 whole entry): as above

Molecule `CC(C)C[C@H](NC(=O)[C@@H]1CCCN1C(=O)[C@H](Cc1ccccc1)NC(=O)[C@H](Cc1ccccc1)NC(=O)CNC(=O)[C@@H](C)NC(=O)[C@@H](N)Cc1ccc(O)cc1)C(=O)N[C@@H](Cc1c[nH]c2ccccc12)C(=O)OCc1cc(C(F)(F)F)cc(C(F)(F)F)c1` had an inhibition constant (Ki) in test [1] of 15 nM. Moreover, the EC50 in test [2] turned out to be 21 nM; in [3] it was 59 nM. Moreover, the Ratio EC50 in [4] was 2.8. Further, the Ratio Ki in test [5] stood at 1.9. In test [6], the Ratio IC50 was above 1. In addition, the figures for the Activity in test [7] and in [9] were 0% and 7%, respectively. Further, the Ke in [8] is 14 nM. In addition, the maximal response (Emax) in test [10] turned out to be 39%; in test [11], 36%.
With `CC(C)C[C@H](NC(=O)[C@@H]1CCCN1C(=O)[C@@H](Cc1ccccc1)NC(=O)[C@H](Cc1ccccc1)NC(=O)CNC(=O)[C@@H](C)NC(=O)[C@@H](N)Cc1ccc(O)cc1)C(=O)N[C@@H](Cc1c[nH]c2ccccc12)C(=O)OCc1cc(C(F)(F)F)cc(C(F)(F)F)c1`, the EC50 in test [2] is 17 nM; in test [3] it was 350 nM. The Ratio EC50 in test [4] is 20. For the same molecule, in test [5], the Ratio Ki was 4.1. Further, the Ratio IC50 in test [6] is above 2.4. Further, the figures for the Activity in test [7] and in test [9] were 0% and 9%, respectively. In test [8], the Ke was found to be 70 nM. The maximum response (Emax) is 23% in [10] and 24% in test [11].
As to `CC(C)C[C@H](NC(=O)[C@@H]1CCCN1C(=O)[C@H](CC(C)C)NC(=O)[C@H](Cc1ccccc1)NC(=O)CNC(=O)[C@@H](C)NC(=O)[C@@H](N)Cc1ccc(O)cc1)C(=O)N[C@@H](Cc1c[nH]c2ccccc12)C(=O)OCc1cc(C(F)(F)F)cc(C(F)(F)F)c1`, the Ki in test [12] was 23 nM. The same molecule yielded an EC50 in test [3] of 33 nM. The Ratio EC50 in test [4] turned out to be 3.4. Besides, the Ratio Ki in [5] was determined as 4.7. For the same molecule, the concentration for half-maximal inhibition (IC50) in test [13] is 340 nM. Moreover, the Ratio IC50 in [6] came to 3.4. In [7], the Activity was 0%. Moreover, the Ke in test [8] came out at 19 nM. Also, the maximal response (Emax) in test [10] was found to be 43%; in test [11], 45%.
Consider `CC(=O)N[C@@H](Cc1c[nH]c2ccccc12)C(=O)OCc1cc(C(F)(F)F)cc(C(F)(F)F)c1`, for which, in test [8], the Ke was 250 nM.
Turning to `CC(C)C[C@H](NC(=O)[C@@H]1CCCN1C(=O)[C@H](CC[S+](C)[O-])NC(=O)[C@H](Cc1ccccc1)NC(=O)CNC(=O)[C@@H](C)NC(=O)[C@@H](N)Cc1ccc(O)cc1)C(=O)N[C@@H](Cc1c[nH]c2ccccc12)C(=O)OCc1cc(C(F)(F)F)cc(C(F)(F)F)c1` (some centres undefined), the IC50 in [13] turned out to be 150 nM. Further, the Ke in [8] came to 7.8 nM. In test [10], this molecule registered an Emax of 52%.
Turning to `CC(C)C[C@H](NC(=O)[C@@H]1CCCN1C(=O)CNC(=O)[C@H](Cc1ccccc1)NC(=O)CNC(=O)[C@@H](C)NC(=O)[C@@H](N)Cc1ccc(O)cc1)C(=O)N[C@@H](Cc1c[nH]c2ccccc12)C(=O)OCc1cc(C(F)(F)F)cc(C(F)(F)F)c1` (H-Y[dA]GFGPLW-{OBzl(3,5-(CF3)2)}), the concentration for a half-maximal effect (EC50) was determined as 50 nM in test [2] and 42 nM in [3]. In addition, in test [13], the half-inhibitory concentration (IC50) was determined as 380 nM. Moreover, the Activity in test [7] worked out at 0%. The Ke in test [8] is 5.4 nM. Besides, the maximum response (Emax) in test [10] stood at 34%; in [11] it was 36%.
For the molecule `CC(C)C[C@@H](NC(=O)[C@H](Cc1ccccc1)NC(=O)CNC(=O)[C@@H](C)NC(=O)[C@@H](N)Cc1ccc(O)cc1)C(=O)O` [DADLE], the IC50 in test [13] came out at 24 nM.
In [2], `CSCC[C@H](NC(=O)[C@H](Cc1ccccc1)NC(=O)CNC(=O)[C@@H](C)NC(=O)[C@@H](N)Cc1ccc(O)cc1)C(=O)N1CCC[C@H]1C(=O)N[C@@H](CC(C)C)C(=O)N[C@@H](Cc1c[nH]c2ccccc12)C(=O)OCc1cc(C(F)(F)F)cc(C(F)(F)F)c1` yielded a 50% effective concentration (EC50) of 2.9 nM. Also, the IC50 in test [13] turned out to be 360 nM. Moreover, the Activity in test [7] was found to be 0%. The Ke in test [8] is 25 nM. For the same molecule, the maximum response (Emax) was 45% in [10] and 42% in test [11].
As for `CCCC[C@@H](C(=O)N1CCC[C@H]1C(=O)N[C@@H](CC(C)C)C(=O)N[C@@H](Cc1c[nH]c2ccccc12)C(=O)OCc1cc(C(F)(F)F)cc(C(F)(F)F)c1)N(C)C(=O)[C@H](Cc1ccccc1)NC(=O)CNC(=O)[C@@H](C)NC(=O)[C@@H](N)Cc1ccc(O)cc1`, the EC50 in test [2] was 360 nM. Further, the figures for the Activity in test [7] and in test [9] were 2% and 12%, respectively. Besides, the Ke in [8] worked out at 4.6 nM. Further, the Emax in [10] was 290%.
In turn, `CCCC[C@H](NC(=O)[C@H](Cc1ccccc1)NC(=O)CNC(=O)[C@@H](C)NC(=O)[C@@H](N)Cc1ccc(O)cc1)C(=O)N1CCC[C@H]1C(=O)N[C@@H](CC(C)C)C(=O)N[C@@H](Cc1c[nH]c2ccccc12)C(=O)OCc1cc(C(F)(F)F)cc(C(F)(F)F)c1` showed a half-maximal effective concentration (EC50) in [2] of 4 nM. In addition, the 50% inhibitory concentration (IC50) in test [13] was 370 nM. Moreover, the Activity in test [7] was found to be 0%. Besides, the Ke in test [8] worked out at 7.9 nM. In test [10], this molecule had a maximal effect (Emax) of 130%.

As a reminder, the Ki is the equilibrium dissociation constant of an inhibitor or competing ligand from its target. For orientation: EC50 means the concentration at which the effect is half-maximal. By Emax is commonly meant the maximal effect, on the per cent scale that the assay sets. By IC50 is commonly meant the point on the concentration scale where inhibition reaches its midpoint.
